Assay results published in ChEMBL document CHEMBL1149583, “Effects of oxygen-sulfur substitution on glycosaminoglycan-priming naphthoxylosides” (Bioorg Med Chem, 2007).

Assays:
[1] = system: CHO; assay: Antiproliferative activity against heparan sulfate deficient […] CHO cells; format: cell-based, Cricetulus griseus; settings: chinese hamster
[2] = system: T-24; assay: Antiproliferative activity against human T24 cells after 96 hrs by crystal violet method; format: functional; settings: T-24, 96 h, read-out: ED50 (the source's name)
In short: (§1)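 Seeded at 3000 cells/well (T24) or 5000 cells/well (HFL-1) in DMEM with insulin 10 ng/mL, transferrin 25 ng/mL and 10% FCS. After 4 h, moved to serum-free Ham's F-12 with insulin/transferrin for 24 h. Grown with 10 ng/mL EGF plus xyloside at 25–500 µM for 96 h total. Fixed in 1% glutaraldehyde, stained with 0.1% crystal violet, Triton-lysed, read at A600. ED50 taken relative to untreated controls.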

[3] = system: CHO; assay: Antiproliferative activity against […] CHO cells; format: cell-based, Cricetulus griseus; settings: chinese hamster
[4] = Antiproliferative activity against human HFL1 cells after 96 hrs by crystal violet method; format: cell-based; settings: read-out: ED50; in short: as §1

| Compound | Activity [1] | EC50 [2] [µM] | Activity [3] | GI50 at 96 h [4] [µM] |
| --- | --- | --- | --- | --- |
| Oc1ccc2cc(O[C@@H]3OC[C@@H](O)[C@H](O)[C@H]3O)ccc2c1 | Not Active | 50 | Toxic | – |
| O[C@@H]1[C@@H](O)[C@H](Oc2ccc(S)c3ccccc23)OC[C@H]1O | – | 55 | – | 70 |
| O[C@@H]1[C@@H](O)[C@H](Oc2cccc3cccc(S)c23)OC[C@H]1O | – | 45 | – | 60 |
| O[C@@H]1[C@@H](O)[C@H](Oc2cc3ccccc3cc2S)OC[C@H]1O | – | 145 | – | 60 |
| O[C@@H]1[C@@H](O)[C@H](Oc2ccc3ccc(S)cc3c2)OC[C@H]1O | – | 360 | – | 100 |
| Oc1ccc(S[C@@H]2OC[C@@H](O)[C@H](O)[C@H]2O)c2ccccc12 | – | 160 | – | 130 |
| Oc1cccc2cccc(S[C@@H]3OC[C@@H](O)[C@H](O)[C@H]3O)c12 | – | 225 | – | 120 |
| Oc1cc2ccccc2cc1S[C@@H]1OC[C@@H](O)[C@H](O)[C@H]1O | – | 260 | – | 100 |
| Oc1ccc2ccc(S[C@@H]3OC[C@@H](O)[C@H](O)[C@H]3O)cc2c1 | – | 230 | – | 125 |
| CCCSc1cccc2c(O[C@@H]3OC[C@@H](O)[C@H](O)[C@H]3O)cccc12 | – | 40 | – | 20 |
| CCCSc1cccc2cccc(O[C@@H]3OC[C@@H](O)[C@H](O)[C@H]3O)c12 | – | 155 | – | 100 |
| CCCSc1ccc2cc(O[C@@H]3OC[C@@H](O)[C@H](O)[C@H]3O)ccc2c1 | – | 40 | – | 30 |
| CCCSc1ccc2ccc(O[C@@H]3OC[C@@H](O)[C@H](O)[C@H]3O)cc2c1 | – | 60 | – | 25 |
| CCCSc1cc2ccccc2cc1O[C@@H]1OC[C@@H](O)[C@H](O)[C@H]1O | – | 70 | – | 30 |
| O[C@@H]1[C@@H](O)[C@H](Oc2cccc3c(S)cccc23)OC[C@H]1O | – | 110 | – | 60 |
| O[C@@H]1[C@@H](O)[C@H](Oc2ccc3cc(S)ccc3c2)OC[C@H]1O | – | 135 | – | 60 |
| Oc1cccc2c(S[C@@H]3OC[C@@H](O)[C@H](O)[C@H]3O)cccc12 | – | 320 | – | 135 |
| Oc1ccc2cc(S[C@@H]3OC[C@@H](O)[C@H](O)[C@H]3O)ccc2c1 | – | 355 | – | 145 |
| CCCSc1ccc(O[C@@H]2OC[C@@H](O)[C@H](O)[C@H]2O)c2ccccc12 | – | 30 | – | 30 |
